# Tb hexokinase – Trypanosoma brucei hexokinase 1 inhibitors, primary screen, biochemical, G6PDH-coupled NADH absorbance, MLSCN library | recombinant TbHK1, G6PDH-coupled NADH A340 | inhibition, % at 10 µM | actives 0.11% (n = 220,000) | AID 1430, 2008;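 active = inhibition of 50% or more in the single-dose primary screen; inactive = inhibition below 50%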
# EP2 antag – human EP2 receptor antagonists, primary screen, TR-FRET cAMP, C6 glioma cells; C6 glioma cells expressing human EP2; cells stimulated with saturating PGE2; AID 1422, 2008; actives 0.52% (n = 260,000); inhibition, % at 25 µM;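 active = percent inhibition above 40 after rounding to a whole number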;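 also: rat C6 glioma host cells with rolipram phosphodiesterase inhibitor present; the protocol text gives 20 µM as final concentration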
# Target sequence (P43116 whole entry, looked up): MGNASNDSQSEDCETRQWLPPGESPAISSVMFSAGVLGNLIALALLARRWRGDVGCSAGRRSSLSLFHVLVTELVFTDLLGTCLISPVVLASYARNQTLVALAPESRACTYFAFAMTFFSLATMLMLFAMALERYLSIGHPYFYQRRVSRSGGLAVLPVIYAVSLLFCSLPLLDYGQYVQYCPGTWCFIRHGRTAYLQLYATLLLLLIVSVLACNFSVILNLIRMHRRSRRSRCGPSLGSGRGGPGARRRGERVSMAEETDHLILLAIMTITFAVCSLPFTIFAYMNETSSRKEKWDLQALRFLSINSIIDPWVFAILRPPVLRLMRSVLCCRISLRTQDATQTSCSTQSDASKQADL
# MT stabilize HCS – microtubule stabilizers in HeLa cells, primary screen, imaging, high-content imaging | HeLa tubulin immunostaining HCS, 24 h; share of cells brighter than vehicle mean+2SD | % tubulin-high responders, % at 10 µM | actives 0.83% (n = 200,000) | AID 2205, 2009;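 active = plate Z-score above 3 for both tubulin-high and condensed-nucleus cell shares, with cell loss under 80%, at 10 µM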;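 also: anti alpha tubulin signal scored within the nucleus-defined area of each cell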
# EP2 mod – EP2 receptor modulators, cAMP readout, primary screen, cell-based, HTRF cAMP, PGE2 stimulation; EP2-expressing cells, cAMP HTRF FRET, PGE2 co-stimulation; induction, % at 25 µM; actives 0.83% (n = 260,000); AID 940, 2007; Prostaglandin E2 receptor EP2 subtype (Homo sapiens), P43116;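 active = compounds whose cAMP rise, as percent of the full-agonist control response, exceeds 60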;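 also: rat C6 glioma line stably carrying human EP2 under a CMV promoter; the protocol text gives 20 µM as final concentration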
# bCat nuc transl – modulators of beta-catenin nuclear translocation, primary screen, imaging, HeLa cells, immunofluorescence, high-content. nuclear translocation activity, % at 5 µM. actives 0.3% (n = 190,000);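 active = nuclear translocation activity above 50% at 5 µM, with a well cell count of 50 or more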;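 also: per-cell ratio of nuclear to cytoplasmic median beta-catenin stain intensity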
#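 System: Human HeLa cells, endogenous beta-catenin | Compound dosing: 5 µM primary, 0.02–20 µM confirmation | Timing: 24 h compound exposure at 37°C, 5% CO2 | Measured by: Fluorescence imaging of beta-catenin antibody stain plus DAPI | Read-out basis: % activation of per-cell nuclear versus cytoplasmic median beta-catenin signal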
# HMGR II inh – inhibitors of E. faecalis class II HMGR, primary screen, biochemical, Enterococcus faecalis; AID 1066, 2008; actives 0.41% (n = 190,000); inhibition, % at 10 µM; purified E. faecalis HMGR, NADPH absorbance 340 nm kinetic;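 active = inhibition above a set limit, the median over all tested compounds plus 3 SD, cut at about 9.5% in these data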;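 also: enzyme runs in reverse so mevalonate oxidation gives rising NADPH absorbance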
# EP2 confirm – cAMP induction in EP2, EP4, beta2-AR and parental cells, confirmation, counter-screen for EP2 modulator project, cell-based, five parallel assays, C6 glioma, HEK293; shares compounds with EP2 mod; cAMP HTRF induction; plus low (about EC15) PGE2 agonist; calls only at 20 µM (by protocol); actives 47% (n = 1,300);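 active = cAMP induction above 50% in the main assay while under 30% in all four parallel counter assays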;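 also: rat C6 glioma cells stably expressing human EP2 receptor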
# A number is an active result; n = inactive; x = no result shown; + = active, no number; ! = not confirmed by another sample. Sampled rows, rich in hits. Any-hit rate of the full collection: about 2.4%.
SMILES,Tb hexokinase,EP2 antag,MT stabilize HCS,EP2 mod,bCat nuc transl,HMGR II inh,EP2 confirm
CC12CCC(C(=O)N(CSC(=S)N/N=C\c3ccccc3Cl)C1=O)C2(C)C (stereo not given),n,n,n,70,x,n,n
O=C1CCCc2ccccc2N1Cc1c(Cl)cccc1Cl,n,n,n,72,n,n,+
Cn1c(=O)c2c(nc(SCC(=O)c3cccs3)n2Cc2ccc(F)cc2)n(C)c1=O,n,n,n,75.0,n,n,n
COc1cccc(C(=O)N2CCN(Cc3cccc(Cl)c3)CC2)c1OC,x,n,x,n,x,x,x
CCc1ccc(Nc2oc(C)cc(=O)c2C(C)=O)cc1,n,n,n,68,n,n,n
Cc1noc(C)c1CSc1nc2ccccc2c(=O)n1-c1ccc(Cl)cc1,n,n,40,71,x,n,+
Cc1ccc(SCc2cc(=O)n3ccsc3n2)c(C)c1,n,n,n,n,n,n,x
Cc1cc(C)n(CCOc2ccc(Cl)cc2Cl)n1,n,n,n,73,n,n,+
COc1ccccc1NC(=O)CSc1ncccc1C(=O)O,x,n,x,n,x,x,x
COc1ccc(N(Cc2ccccc2)S(=O)(=O)c2ccc(C)cc2)cc1,n,n,n,69.1,n,n,+
COc1cc2c(C(=O)N3CCN(c4cccc(Cl)c4)CC3)cn(C)c(=O)c2cc1OC,n,n,n,n,x,n,x
CC1CCN(c2nc3c(c(=O)[nH]c(=O)n3C)n2CCCSc2ncccn2)CC1,x,n,x,n,x,x,x
O=c1[nH]c(N2CCCCC2)nc2c1CCN(Cc1ccccc1O)C2,x,x,x,n,x,x,x
N#CCSc1nc2sc3c(c2c(=O)n1C1CCCCC1)CCCC3,n,n,n,73,n,n,+
CCCCOC(=O)CSc1nc(N)c(C#N)c(-c2ccc(OCC)cc2)c1C#N,n,n,n,74,n,n,n
CC1CCN(c2ccccc2NC(=O)c2ccc(C#N)cc2F)CC1,n,n,n,n,n,n,+
CCOC(=O)c1sc2nccc(N(C)C)c2c1N=CNOCc1ccccc1,n,n,n,74.2,x,n,+
C=CCn1c(SCC(=O)Nc2nc(C)cs2)nnc1-c1ccco1,x,n,x,n,x,x,x
CC(=O)Oc1c2c(c3c(c1CC=C(C)C)O[C@]14C(=C[C@@H]5CC1C(C)(C)OC4(C/C=C(\C)C(=O)O)C5=O)C3=O)OC(C)(CCC=C(C)C)C=C2 (stereo not given in full),x,n,x,n,x,x,n
S=c1[nH]nc(C23CC4CC(CC(C4)C2)C3)n1Cc1ccco1,n,n,n,73,x,n,+
COc1ccc(Oc2cc(C(F)(F)F)nc(N(C)C)n2)cc1,n,n,n,65,n,n,n
CCCC1=C(C(=O)OCC)C(c2ccco2)C(C#N)=C(N)O1 (stereo not given),n,n,n,n,n,n,x
Cc1cc(NC(=O)C2=C(O)c3ccccc3S(=O)(=O)N2C)no1,n,n,n,69!,n,n,n
Cc1cc(C)n(-c2nc3ccccc3nc2Nc2ccc3[nH]c(=O)[nH]c3c2)n1,n,n,n,83,n,n,n
CCOc1ccc(-n2nc3c(=S)[nH]nc(C)c3c2C)cc1,n,n,n,66,n,n,n
O=C(CN1N=C(c2ccccc2)Cn2c(cc3ccccc32)C1=O)Nc1nccs1,x,n,x,n,x,x,x
O=C(NC1CCCCC1)C1CCCN(S(=O)(=O)c2ccc(Cl)cc2)C1 (stereo not given),x,n,x,n,x,x,x
COc1ccccc1NC(=O)C(C#N)Cc1cc2cc(C)c(C)cc2[nH]c1=O (stereo not given),x,n,x,n,x,x,x
CCOc1ccccc1NC(=O)c1sc(NC(=O)c2cccc(C)c2)c(C(=O)OC)c1C,x,n,x,n,x,x,x
